This is an account of results in ChEMBL document CHEMBL2401736, “HCV NS5A replication complex inhibitors. Part 5: discovery of potent and pan-genotypic glycinamide cap derivatives” (Bioorg Med Chem Lett, 2013).

The subject of data set [1] is Hepatitis C virus. The data set can be described thus: Antiviral activity against Hepatitis C virus genotype 5a. The data set is classed as functional, organism-based, Hepacivirus hominis.
For data set [2], the system named is Hepatitis C virus. The data set can be described thus: Antiviral activity against Hepatitis C virus genotype 3a YH. Format: functional, organism-based, Hepacivirus hominis. The conditions noted are these: subtype 3a YH.
Data set [3] concerns Hepatitis C virus. In words: Antiviral activity against Hepatitis C virus genotype 4a. Format: functional, organism-based, Hepacivirus hominis.
For data set [4], the system named is Hepatitis C virus. In words: Antiviral activity against Hepatitis C virus genotype 3a. Format: functional, organism-based, Hepacivirus hominis.
Data set [5] concerns Hepatitis C virus. In words: Antiviral activity against Hepatitis C virus genotype 2a NIH. Particulars: subtype 2a NIH. The data set is classed as functional, organism-based, Hepacivirus hominis.
Data set [6] deals with Bovine viral diarrhea virus 1. The data set can be described thus: Antiviral activity against Bovine viral diarrhea virus by luciferase assay. The data set is classed as functional, organism-based. The gist of the method:
(§1)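 EC50 values are means of at least two experiments, with at most threefold variation between them.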

Data set [7] concerns Hepatitis C virus. The data set can be described thus: Antiviral activity against Hepatitis C virus genotype 1b by FRET assay. Format: functional, organism-based, Hepacivirus hominis. The gist of the method: as §1
Data set [8] has as its system Hepatitis C virus. The data set can be described thus: Antiviral activity against Hepatitis C virus genotype 1a by ELISA. Format: functional, organism-based, Hepacivirus hominis, subtype 1a. The gist of the method:
as §1

Data set [9] relates to Hepatitis C virus. The data set can be described thus: Antiviral activity against Hepatitis C virus genotype 1b harboring NS5A L31V/Y93H double mutant by FRET assay. Format: functional, organism-based, Hepacivirus hominis.
The nature of data set [10]: Permeability of the compound across human Caco2 cells. Particulars: Caco-2, read-out: permeability. The data set is classed as ADME, cell-based.
A short description of data set [11]: Metabolic stability in rat liver microsomes assessed as compound remaining after 10 mins. The data set is classed as ADME, Microsome. Particulars: read-out: Stability. In a few lines:
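Compound incubated with rat liver microsomes for 10 min; read-out is the percentage of parent remaining.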
For orientation: Liver microsomes are vesicles of endoplasmic reticulum, rich in cytochrome P450 enzymes.

Data set [12] is described as follows: Clearance in rat at 2 mg/kg, iv after 4 hrs. The conditions noted are these: in vivo. Format: ADME, organism-based. Set-up: dose 2 mg/kg, route intravenous. The gist of the method:
(§2)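 Rat 4 h PK screen: 2 mg/kg IV and 5 mg/kg PO, each dose as its line states. Plasma sampled 5 times (0.17, 0.5, 1, 2 and 4 h); n = 2 rats.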

Data set [13] in a line: AUC (0 to 4 hrs) in rat at 2 mg/kg, iv. Format: ADME, organism-based. Also noted: time < 4 hr, dose 2 mg/kg, route intravenous. Particulars: plasma. The gist of the method:
as §2

Data set [14] is described as follows: (§3) AUC (0 to 4 hrs) in rat at 5 mg/kg, po. Format: ADME, organism-based, Plasma. Set-up: time < 4 hr, dose 5 mg/kg, route oral. Particulars: plasma. The gist of the method:
as §2

Data set [15] is described as follows: Dissociation constant, pKa of the compound in MeOH/H2O at pH 2 to 11. The data set is classed as physicochemical. The gist of the method:
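pKa found by potentiometric titration over pH 2–11 in varying MeOH/H2O mixtures.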

Data set [16] relates to Hepatitis C virus. In words: Ratio of EC50 for Hepatitis C virus genotype 1b harboring NS5A L31V/Y93H double mutant to EC50 for Hepatitis C virus genotype 1b. The data set is classed as functional, Hepacivirus hominis.
The test system of another data set is Rattus norvegicus. The data set is described as §3. The data set is classed as ADME, organism-based, Plasma. Set-up: time < 4 hr, dose 5 mg/kg, route oral. Particulars: in vivo, 4 h, BLD = below limit of detection. In a few lines:
as §2

[17] abbreviates: Bovine viral diarrhea virus isolates and strains.

The term EC50 denotes the concentration that produces a half-maximal response. Read a low EC50 as a more potent agent. In general, clearance refers to a measure of how efficiently the substance is removed, as volume per time. Usually AUC(0-t) stands for exposure summed from dosing to a finite time, without extrapolation to infinity. Low values mean low exposure, high ones high exposure. What is called pKa is the pH at which an ionisable group is half protonated.

Structures are written as SMILES.

Take `O=C(Nc1ccc(/C=C/c2ccc(NC(=O)[C@@H]3CCCN3C(=O)Cc3ccccc3)cc2)cc1)[C@@H]1CCCN1C(=O)Cc1ccccc1`: the EC50 in the data set with Hepatitis C virus [1] was < 0.23 nM; with Hepatitis C virus [2] it was > 3000 nM; in the data set on Hepatitis C virus [3] it was 0.16 nM; in the data set with Hepatitis C virus [4], 0.3 nM; with Hepatitis C virus [5], 260 nM; in data set [6] (setting [17]), > 10000 nM. The EC50 in the data set on Hepatitis C virus [7] (Hepatitis C virus, genotype 1b) is 0.086 nM; in the data set on Hepatitis C virus [8] (Hepatitis C virus, subtype 1a), > 10000 nM.

Regarding `COC(=O)N[C@@H](C(=O)N1CCC[C@H]1C(=O)Nc1ccc(C#Cc2ccc(NC(=O)[C@@H]3CCCN3C(=O)[C@H](NC(=O)OC)c3ccccc3)cc2)cc1)c1ccccc1`, the EC50 with Hepatitis C virus [9] is 382 nM; in data set [6] (setting [17]), > 10000 nM; with Hepatitis C virus [7] (Hepatitis C virus, genotype 1b), 0.013 nM; in the data set with Hepatitis C virus [8] (Hepatitis C virus, subtype 1a) it was 26 nM.

As to `CC(=O)N[C@H](C(=O)N1CCC[C@H]1C(=O)Nc1ccc(C#Cc2ccc(NC(=O)[C@@H]3CCCN3C(=O)[C@@H](NC(C)=O)c3ccccc3)cc2)cc1)c1ccccc1`, the Papp in [10] was < 1.5 ×10⁻⁶ cm/s. Also, in data set [11], the remaining at 10 min was determined as 100%. In [12], this compound showed a clearance of 13.3 mL/min/kg. In addition, the results for the AUC(0-t) at 4 h in data set [13] and in data set [14] were 2.11 µM·h and 0.093 µM·h, respectively. The EC50 in [6] (setting [17]) is > 10000 nM; in the data set with Hepatitis C virus [7] (Hepatitis C virus, genotype 1b), 0.005 nM; with Hepatitis C virus [8] (Hepatitis C virus, subtype 1a) it was 24 nM.

For the compound `COc1cccc2c(C(=O)N3CCC[C@H]3C(=O)Nc3ccc(/C=C/c4ccc(NC(=O)[C@@H]5CCCN5C(=O)c5nc(Cl)cc6c(OC)cccc56)cc4)cc3)nc(Cl)cc12`, the EC50 in the data set with Hepatitis C virus [1] was 3 nM; with Hepatitis C virus [2], 74.9 nM; in the data set with Hepatitis C virus [3] it was > 10000 nM; with Hepatitis C virus [4] it was 3.2 nM; in the data set with Hepatitis C virus [5], 14 nM; in data set [6] (setting [17]), > 10000 nM. Besides, the EC50 in the data set with Hepatitis C virus [7] (Hepatitis C virus, genotype 1b) stood at 7.1 nM; in the data set with Hepatitis C virus [8] (Hepatitis C virus, subtype 1a) it was 19 nM.

Consider `O=C(Nc1ccc(C#Cc2ccc(NC(=O)[C@@H]3CCCN3C(=O)C(c3ccccc3)N3CCC(O)CC3)cc2)cc1)[C@@H]1CCCN1C(=O)C(c1ccccc1)N1CCC(O)CC1` (stereo in doubt; 5g.1), for which the EC50 in the data set on Hepatitis C virus [1] stood at 0.017 nM; in the data set with Hepatitis C virus [2], 5.4 nM; with Hepatitis C virus [3] it was 0.042 nM; with Hepatitis C virus [4] it was 0.037 nM; in the data set with Hepatitis C virus [5] it was 0.083 nM; in the data set with Hepatitis C virus [9], 12 nM. Besides, the results for the EC50 (in data set [6]; in the data set with Hepatitis C virus [7]; in the data set with Hepatitis C virus [8]) were 6980 nM, < 0.13 nM and 0.82 nM, respectively. The compound also registered a pKa in data set [15] of 6.8. Also, in the data set with Hepatitis C virus [16], the “Ratio EC50” value was >90.

Turning to `CN1CCN(C(C(=O)N2CCC[C@H]2C(=O)Nc2ccc(C#Cc3ccc(NC(=O)[C@@H]4CCCN4C(=O)C(c4ccccc4)N4CCN(C)CC4)cc3)cc2)c2ccccc2)CC1` (stereo in doubt; 5i.1), the Papp in data set [10] was < 1.5 ×10⁻⁶ cm/s. For the same compound, the remaining at 10 min in data set [11] was found to be 100%. Also, the AUC entry in the data set on Rattus norvegicus was “BLD”. Further, the figures for the EC50 (in data set [6]; with Hepatitis C virus [7]; in the data set with Hepatitis C virus [8]) were > 3330 nM, 0.152 nM and < 4.6 nM, respectively.
